The values that follow come from ChEMBL document CHEMBL1129463, “Discovery of 1,5-benzodiazepines with peripheral cholecystokinin (CCK-A) receptor agonist activity (II): Optimization of the C3 amino substituent” (J Med Chem, 1996).

The target in experiment [1] is T1, Cholecystokinin receptor type A (Homo sapiens, UniProt P32238).
T1 sequence (P32238 whole entry): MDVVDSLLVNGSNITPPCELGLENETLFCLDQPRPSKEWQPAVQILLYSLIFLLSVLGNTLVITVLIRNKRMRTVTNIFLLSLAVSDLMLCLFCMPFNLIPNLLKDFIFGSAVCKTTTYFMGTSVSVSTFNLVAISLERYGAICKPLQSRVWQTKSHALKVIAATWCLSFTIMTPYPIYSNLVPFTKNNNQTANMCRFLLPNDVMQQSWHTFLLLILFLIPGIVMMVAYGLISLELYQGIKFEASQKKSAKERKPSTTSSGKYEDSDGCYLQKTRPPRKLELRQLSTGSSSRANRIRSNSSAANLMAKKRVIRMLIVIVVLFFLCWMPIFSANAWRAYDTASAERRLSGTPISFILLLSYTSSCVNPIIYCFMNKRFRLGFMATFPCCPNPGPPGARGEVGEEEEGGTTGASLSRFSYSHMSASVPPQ
Put plainly: Compound was tested in vitro for its ability to displace [125I]Bolton-Hunter CCK-8 from membrane preparation isolated from CHO-KI cells stably transfected with cDNA of human Cholecystokinin type A receptor. It counts as cell membranes.

The species entered for experiment [2] is Cavia porcellus. The experiment can be described thus: In-vitro potency on the isolated guinea pig gallbladder. It counts as functional.
For experiment [3], the species on record is Cavia porcellus. The experiment can be described thus: Maximum contractile response at 30 uM, normalized to CCK-8 (1 uM). Type of experiment: functional.
The test system of experiment [4] is Rattus norvegicus. The experiment can be described thus: Compound was tested in vivo for its anorectic potency in rats at dose of 0.1 umol/kg ip. It counts as functional.
In experiment [5] the test system is Mus musculus. Put plainly: Compound was tested in vivo for its activity in mouse gallbladder emptying assay at dose of 1 umol/kg po. It counts as functional.
The subject of experiment [6] is Mus musculus. Put plainly: Compound was tested in vivo for Percent Maximal response in mouse gallbladder emptying assay at dose of 1 umol/kg po. It counts as functional.
Experiment [7] concerns Rattus norvegicus. Put plainly: Compound was tested in vivo for its Percent Maximal anorectic potency in rats at dose of 10 umol/kg po; ia = Inactive. Type of experiment: functional, organism-based.
The test system of experiment [8] is Mus musculus. The experiment can be described thus: Compound was tested in vivo Percent Maximal response activity in mouse gallbladder emptying assay at dose of 1 nmol/kg ip.
Experiment [9] deals with Mus musculus. Put plainly: Compound was tested in vivo for its activity in mouse gallbladder emptying assay at dose of 0.1 umol/kg ip. It counts as functional.
Experiment [10] concerns the target T2, Gastrin/cholecystokinin type B receptor (Homo sapiens, UniProt P32239).
T2 sequence (P32239 whole entry): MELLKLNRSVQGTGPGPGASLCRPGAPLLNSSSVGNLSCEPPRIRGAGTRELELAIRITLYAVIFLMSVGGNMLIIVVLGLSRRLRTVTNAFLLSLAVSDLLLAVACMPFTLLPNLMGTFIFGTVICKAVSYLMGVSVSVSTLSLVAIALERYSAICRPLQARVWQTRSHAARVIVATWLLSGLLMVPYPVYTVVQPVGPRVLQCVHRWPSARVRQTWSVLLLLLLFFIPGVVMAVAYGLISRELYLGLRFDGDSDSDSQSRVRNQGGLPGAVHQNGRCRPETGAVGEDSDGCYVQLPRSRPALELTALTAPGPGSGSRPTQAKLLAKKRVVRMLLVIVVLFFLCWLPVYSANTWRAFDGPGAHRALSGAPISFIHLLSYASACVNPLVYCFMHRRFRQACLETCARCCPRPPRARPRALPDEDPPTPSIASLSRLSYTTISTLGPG
The experiment can be described thus: Compound was tested in vitro for its ability to displace [125I]Bolton-Hunter CCK-8 from membrane preparation isolated from CHO-KI cells stably transfected with cDNA of human Cholecystokinin type B receptor. Type of experiment: cell membranes.

Experiment [11] has as its system Rattus norvegicus. The experiment can be described thus: Compound was tested in vivo for its Percent Maximal anorectic potency in rats at dose of 0.5 umol/kg ip. Type of experiment: functional.
The target in experiment [12] is Cholecystokinin receptor (Homo sapiens) (UniProt P32239+P32238). Put plainly: Selectivity ratio of inhibition of CCK-A vs CCK-B. Type of experiment: protein assay. In short, it runs like this:
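Displacement of [125I]Bolton-Hunter CCK-8 from membranes of CHO-K1 cells stably transfected with human CCK-A or CCK-B receptor cDNA. pIC50 values were measured for each receptor. The ratio is IC50 CCK-A / IC50 CCK-B.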

Experiment [13] is filed under the species Cavia porcellus. Put plainly: In vitro functional activity on the isolated guinea pig gallbladder. Further details: concentration or dose not given beside the values.
The test system of experiment [14] is Rattus norvegicus. The experiment can be described thus: Compound was tested in vivo for its Percent Maximal anorectic potency in rats at dose of 0.1 umol/kg ip. It counts as functional.
For experiment [15], the species on record is Cavia porcellus. The experiment can be described thus: In vitro Functional activity on the isolated guinea pig gallbladder following incubation at 1 micro M percent contraction normalized to that for CCK-8. In short, it runs like this: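 Contraction is expressed as percent of the CCK-8 (1 μM) response. Non-contracting compounds were tested for antagonism against a CCK-8 curve (10⁻¹¹ to 10⁻⁶ M).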

The test system of experiment [16] is Rattus norvegicus. The experiment can be described thus: Compound was tested in vivo for its anorectic potency in rats at dose of 0.5 umol/kg ip.
Experiment [17] concerns Rattus norvegicus. The experiment can be described thus: Compound was tested in vivo for its Percent Maximal anorectic potency in rats at dose of 1 umol/kg po. It counts as functional.

Calls of active or inactive are those of the source. The rule behind the calls is not given here.

As a reminder, the IC50 is the concentration that gives 50% inhibition. Broadly, the EC50 is the concentration needed to bring the measured effect to its halfway point. A word on the ED50: it is the midpoint of the dose-response relation. For `CC(C)N(C(=O)CN1C(=O)C(NC(=O)c2cc3ccccc3[nH]2)C(=O)N(c2ccccc2)c2ccccc21)c1ccccc1` (stereo unspecified), the IC50 is 15.8 nM in experiment [1] and 316 nM in experiment [10]. Besides, the EC50 in the experiment filed under Cavia porcellus [2] is 501 nM. Further, the Max in the experiment filed under Cavia porcellus [3] was found to be 49%; with Mus musculus [6], 85%; with Mus musculus [8] it was 73%; in the experiment with Rattus norvegicus [11], 56%. Besides, the ED50 in the experiment on Rattus norvegicus [4] was determined as 0.095 µmol/kg; with Mus musculus [5], 0.3 µmol/kg; with Mus musculus [9] it was 0.005 µmol/kg. The Max entry with Rattus norvegicus [7] was “inactive”. Also, the Selectivity ratio in experiment [12] was 20. In the experiment listed under Cavia porcellus [13], this molecule returned an Activity of 49%.
For the molecule `CC(C)N(C(=O)CN1C(=O)C(NC(=O)Nc2cccc(C(=O)O)c2)C(=O)N(c2ccccc2)c2ccccc21)c1ccccc1` (stereo unspecified), the IC50 is 126 nM in [1] and 10 nM in experiment [10]. In the experiment listed under Cavia porcellus [2], the EC50 is 39.8 nM. Further, the Max in the experiment listed under Cavia porcellus [3] was determined as 102%; with Mus musculus [6], 77%; in the experiment on Rattus norvegicus [14] it was 87%; in the experiment with Mus musculus [8] it was 73%; in the experiment with Rattus norvegicus [17], 58%. Further, the ED50 came to 0.055 µmol/kg in the experiment on Mus musculus [5], 0.0071 µmol/kg in the experiment with Mus musculus [9] and 0.06 µmol/kg in the experiment with Rattus norvegicus [16]. Further, the Activity is given as 95% in the experiment filed under Cavia porcellus [15] and 100% in the experiment filed under Cavia porcellus [13].
